Assay results pooled from the literature.
Lines come from different studies, so protocols differ.

Compound | tested on | test | test system | setting | measurement | value
COc1cccc(-c2n[nH]c(SCc3ccccn3)n2)c1OC |  |  | female Sprague-Dawley rat, plasma | intravenous, 1 mg/kg, 10 min, single dose | concentration | 2680 ng/mL
Cc1cc(C)cc(NC(=O)CN(C)S(=O)(=O)c2ccc3[nH]c4c(c3c2)CCCC4)c1 | K562 | cell growth or viability |  |  | IC50 | 12.8 µM
CCc1cc(-c2noc(-c3cc(OC)nc(C4CCCC4)c3)n2)cc(C)c1OC[C@@H](O)CO |  |  | Wistar rat, plasma | oral, 0.3 mg/kg, 3 h, single dose | concentration | 16.7 ng/mL
C=CC1(C)CC(OC(=O)CSc2nc3ccccc3s2)C2(C)C(C)CCC3(CCC(=O)C32)C(C)C1O (stereo not drawn) | K562 | cell growth or viability |  |  | IC50 | 38.2 µM
Cc1noc(C)c1Cn1cc(N2C(=O)CN(Cc3cccc(O)c3)C2=O)cn1 |  |  | male Sprague-Dawley rat, plasma | oral, 100 mg/kg, 1 h | concentration | 30.5 ng/mL
CCOC(=O)[C@@]12C[C@@H]1[C@@H](n1ccc3c(NC)nc(C#Cc4ccc(Cl)s4)nc31)[C@H](O)[C@@H]2O |  |  | male Sprague-Dawley rat, plasma | oral, 1 mg/kg, 15 min | concentration | 5.75 ng/mL
Nc1ccc(S(=O)(=O)NC(=O)/C=C\c2ccccc2Cl)cc1 | K562 | cell growth or viability |  |  | IC50 | > 200 µM
C[C@@H]1Cn2ncc(-c3ccc(C(=O)N4CCCc5ccccc54)cc3)c2CN1C(=O)[C@H](C)c1ccccc1 | Broad substrate specificity ATP-binding cassette transporter ABCG2 (ABCG2, Homo sapiens, UniProt Q9UNQ0) |  | dog, MDCK-MDR1 |  | Papp B→A | 13.4 ×10⁻⁶ cm/s
COc1ccc2c(=O)n(C)c(-c3ccccc3)nc2c1 |  |  | male Sprague-Dawley rat, lung | oral, 30 mg/kg, 2 h | concentration | 2.13 ng/mL
